From PMC7725269 (ACS biomaterials science & engineering, 2019)

Tests used:
T47D cells = test: Annexin V apoptosis flow cytometry; assay type: cell-based; details: 1 μM PA 1 or equivalent paclitaxel
human recombinant DR5 = human recombinant DR5 (Homo sapiens, UniProt O14763); test: Surface plasmon resonance against immobilized DR5; assay type: binding; details: SPR, immobilized DR5, running buffer pH 7.0
Outline: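 About 2000 RU of recombinant human DR5 was EDC/NHS-coupled to a dextran chip from 10 ug/mL in 15 mM Na acetate pH 5.6, then ethanolamine-capped. Running buffer was 10 mM phosphate, 150 mM NaCl, 3 mM EDTA, 0.01% Tween 20. Analytes were quantified by A280 and tested at 62 nM targeting PA. Association was 8 min and dissociation 10 min at 30 uL/min, with 25 mM HCl 30 s regeneration.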

Chain of human recombinant DR5 (O14763 56-440): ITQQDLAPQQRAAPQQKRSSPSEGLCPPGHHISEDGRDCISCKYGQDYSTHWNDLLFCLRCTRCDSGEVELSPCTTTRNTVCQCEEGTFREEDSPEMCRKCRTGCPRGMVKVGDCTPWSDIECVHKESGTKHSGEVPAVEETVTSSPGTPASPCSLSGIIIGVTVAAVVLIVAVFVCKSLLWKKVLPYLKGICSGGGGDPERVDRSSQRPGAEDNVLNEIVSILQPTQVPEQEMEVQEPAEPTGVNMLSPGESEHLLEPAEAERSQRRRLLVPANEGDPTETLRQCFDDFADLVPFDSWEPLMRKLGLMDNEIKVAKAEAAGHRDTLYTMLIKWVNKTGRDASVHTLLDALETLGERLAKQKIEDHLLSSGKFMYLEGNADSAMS

CC(=O)O[C@H]1C(=O)[C@@]2(C)[C@H]([C@H](OC(=O)c3ccccc3)[C@]3(O)C[C@H](OC(=O)[C@H](O)[C@@H](NC(=O)c4ccccc4)c4ccccc4)C(C)=C1C3(C)C)[C@]1(OC(C)=O)CO[C@@H]1C[C@@H]2O [Paclitaxel, paclitaxel]
Annexin V binding / cell death (in words) (T47D cells): statistically significant increase in annexin V binding

PEG2000-E2A6K(C12) [PA 4]
Binding to DR5 (in words) (human recombinant DR5): did not show any binding
